Assays:
α-glucosidase [1] = assay: Fluorescence quenching measurements and thermodynamic analysis of binding; parameters: species or system Saccharomyces cerevisiae
Summary of the method: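 α-Glucosidase (0.1 U/mL) was equilibrated 10 min with test compound at 0 to 1.0 µM. Emission was scanned from 300–450 nm with excitation at 280 nm in a 1.0 cm quartz cell, and enzyme-free compound background was subtracted. Spectra covered 20–60 °C. KA came from F0/(F0–F) versus total drug concentration at 20 °C and 60 °C, with binding-site number at 20 °C.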

[2] = test system: Saccharomyces cerevisiae α-glucosidase; assay: α-Glucosidase inhibition assay; format: biochemical; details: IC50 compared with acarbose
α-glucosidase [3] = assay: Enzyme kinetic study; format: biochemical, Saccharomyces cerevisiae; details: Km increased, Vmax constant with rising inhibitor concentration
Summary of the method: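 Yeast α-glucosidase (1 U/mL) was preincubated 15 min at 30 °C with test compound at 0, 12.5, 25 and 50 µM or 0, 15, 30 and 60 µM. p-Nitrophenyl α-D-glucopyranoside was then added at graded concentrations, and absorbance change at 405 nm was followed for 20 min. Double-reciprocal plots were made, and KI was taken from a replot of apparent Km versus inhibitor concentration.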

KA (binding constant) (α-glucosidase [1]; 20 °C) | KA (binding constant) (α-glucosidase [1]; 60 °C) | times more potent than acarbose [2] | inhibition mode (α-glucosidase [3]) | Compound
4.8 × 10 ^4 L mol^–1 s^–1 | 2.7 × 10 ^4 L mol^–1 s^–1 | 15 times | competitive inhibition | COc1ccccc1NC(=O)Cn1cc(CSc2nc3ccccc3c3nc(-c4ccccc4)c(-c4ccccc4)n23)nn1 [19e, 2-(4-(((2,3-diphenylimidazo[1,2-c]quinazolin-5-yl)thio)methyl)-1H-1,2,3-triazol-1-yl)-N-(2-methoxyphenyl)acetamide]
6.8 × 10 ^4 L mol^–1 s^–1 | 5.0 × 10 ^4 L mol^–1 s^–1 | – | competitive inhibition | COc1ccccc1NC(=O)Cn1cc(CSc2nc3ccccc3c3nc4ccccc4n23)nn1 [27e, 2-(4-((benzo[4,5]imidazo[1,2-c]quinazolin-6-ylthio)methyl)-1H-1,2,3-triazol-1-yl)-N-(2-methoxyphenyl)acetamide]
